Data taken from PMC9201701 (RSC Advances, 2022).
“Also recorded” adds a separate entry of the source.

Legend:
[1] = MTT cytotoxicity assay, vero cells; format: cell-based, African Green Monkey; settings: African green monkey, Vero cells (normal kidney cells)
[2] = system: HCT-116, HT-29, MCF-7 and vero cell lines; assay: MTT cytotoxicity assay, stated over all four cell lines; format: cell-based; settings: for IC50: read-out: IC50 range over all cell lines; for Cytotoxicity against all tested cell lines, in words: HCT-116, HT-29, MCF-7 and vero cells
Summary of the method: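 Cells grown in RPMI 1640 with 10% FBS, penicillin and streptomycin at 37 °C, 5% CO2. Solvent controls got 1:1 DMSO/EtOH. After exposure, medium replaced with fresh medium containing MTT (0.5 mg mL−1 in PBS) for 2 h. […] Viability % = sample/control (A550−A655) × 100. Four replicates.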

MCF-7 = assay: MTT cytotoxicity assay, MCF-7; format: cell-based, human; settings: for IC50: Homo sapiens, MCF7, 72 h, read-out: Cytotoxicity IC50, MCF-7; for Cytotoxicity IC50, MCF-7: 72 hours, MTT assay
HCT-116 = assay: MTT cytotoxicity assay, HCT-116; format: cell-based, human; settings: for IC50: Homo sapiens, HCT-116, 72 h, read-out: Cytotoxicity IC50, HCT-116; for Cytotoxicity IC50, HCT-116: 72 hours, MTT assay
HT-29 = assay: MTT cytotoxicity assay, HT-29; format: cell-based, human; settings: for IC50: Homo sapiens, HT-29, 72 h, read-out: Cytotoxicity IC50, HT-29; for Cytotoxicity IC50, HT-29: 72 hours, MTT assay
vero cells = assay: MTT cytotoxicity assay, vero cells; format: cell-based, African Green Monkey; settings: for Cytotoxicity IC50, Vero cell: 72 hours, MTT assay
MRC-5 = settings: read-out: Cytotoxicity IC50, MRC-5; cited from earlier work
KB = settings: read-out: Cytotoxicity IC50, KB; cited from earlier work
HeLa = settings: read-out: Cytotoxicity IC50, HeLa; cited from earlier work
HepG2 cell line = settings: read-out: Cytotoxicity IC50, HepG2 cell line; cited from earlier work
HeLa cells = settings: read-out: Cytotoxicity IC50, HeLa cells; ref 9 (Posri et al., 2021); cited from earlier work
Pythium insidiosum = settings: compared with amphotericin-B standard; cited from earlier work

COc1cc(C2COc3cc(O)cc(O)c3C2=O)c(OC)cc1O (stereo not drawn) [Compound 8, 5,7,4′-Trihydroxy-2′,5′-dimethoxyisoflavanone]
IC50 at 72 h [1]: 93.6 ± 10.2 µM | IC50 [2]: 69 to 147 µM | IC50 (MCF-7): 148 ± 1.96 µM | IC50 (HCT-116): 92.7 ± 1.84 µM | IC50 (HT-29): 69.9 ± 6.47 µM

COc1cc(-c2coc3cc(OC(C)=O)cc(O)c3c2=O)c(OC)cc1OC(C)=O [Compound 3, 7,4′-Diacetoxy-5-hydroxy-2′,5′-dimethoxyisoflavone]
IC50 at 72 h [1]: 112 ± 12.3 µM | Cytotoxicity IC50, MCF-7 (MCF-7): Inactive | Cytotoxicity IC50, HCT-116 (HCT-116): Inactive | Cytotoxicity IC50, HT-29 (HT-29): Inactive

COc1cc(OC)c2c(=O)c(-c3cc(OC)c(OC)cc3OC)coc2c1 [Compound 6, 5,7,2′,4′,5′-Pentamethoxyisoflavone]
IC50 at 72 h [1]: > 269 µM | Cytotoxicity against all tested cell lines, in words [2]: weak activity | IC50 (MCF-7): 98.5 ± 15.4 µM | IC50 (HCT-116): 178 ± 2.23 µM | IC50 (HT-29): 154 ± 12.1 µM

COc1cc(O)c2c(c1)OCC(c1cc(OC)c(OC)cc1OC)C2=NN (stereo not drawn) [Compound 14, 5-Hydroxy-7,2′,4′,5′-tetramethoxyisoflavanone hydrazone]
Cytotoxicity IC50, Vero cell (vero cells): Inactive | Cytotoxicity against all tested cell lines, in words [2]: inactive | Cytotoxicity IC50, MCF-7 (MCF-7): Inactive | Cytotoxicity IC50, HCT-116 (HCT-116): Inactive | Cytotoxicity IC50, HT-29 (HT-29): Inactive

COc1cc(O)c2c(c1)OCC(c1cc(OC)c(OC)cc1OC)C2=NO (stereo not drawn) [Compound 15, 5-Hydroxy-7,2′,4′,5′-tetramethoxyisoflavanone oxime]
IC50 at 72 h [1]: 29.8 ± 4.85 µM | IC50 [2]: 26 to 38 µM | IC50 (MCF-7): 28.9 ± 3.94 µM | IC50 (HCT-116): 26.4 ± 0.05 µM | IC50 (HT-29): 38.6 ± 2.77 µM

COc1cc(O)c2c(=O)c(-c3cc(OC)c(OC)cc3OC)coc2c1 [Compound 5, 5-Hydroxy-7,2′,4′,5′-tetramethoxyisoflavone]
IC50 at 72 h [1]: 13.5 ± 0.84 µM | IC50 [2]: 10 to 19 µM | IC50 (MCF-7): 12.5 ± 0.7 µM | IC50 (HCT-116): 19 ± 0.7 µM | IC50 (HT-29): 10.8 ± 1.65 µM

COc1cc(-c2coc3cc(O)cc(O)c3c2=O)c(OC)cc1O [Compound 1, Olibergin A]
IC50 (MRC-5): 25 µM | IC50 (KB): 48.1 µM | IC50 at 72 h [1]: 88.8 ± 4.33 µM | Cytotoxicity against all tested cell lines, in words [2]: weak activity | IC50 (MCF-7): 72.1 ± 1.12 µM | IC50 (HCT-116): 79.2 ± 4.78 µM | IC50 (HT-29): 32.2 ± 1.73 µM | IC50 (HeLa): 59.8 µM

7,4′-Dibutoxy-5-hydroxy-2′,5′-dimethoxyisoflavone [Compound 4]
Cytotoxicity IC50, Vero cell (vero cells): Inactive | Cytotoxicity IC50, MCF-7 (MCF-7): Inactive | Cytotoxicity IC50, HCT-116 (HCT-116): Inactive | Cytotoxicity IC50, HT-29 (HT-29): Inactive

C=C(C)[C@H]1Cc2c(ccc3c2O[C@@H]2COc4cc(OC)c(OC)cc4[C@]2(O)C3=O)O1 [(−)-12α-hydroxyrotenone]
IC50 (HepG2 cell line): 18 ± 1.51 µM

COc1cc(O)c2c(c1)OCC(c1cc(OC)c(OC)cc1OC)C2=O (stereo not drawn) [Compound 9, 5-Hydroxy-7,2′,4′,5′-tetramethoxyisoflavanone]
IC50 at 72 h [1]: 33.5 ± 1.25 µM | IC50 [2]: 19 to 37 µM | IC50 (MCF-7): 31 ± 1.89 µM | IC50 (HCT-116): 37.1 ± 1.28 µM | IC50 (HT-29): 19.2 ± 1.86 µM

CC(C)=CCC/C(C)=C/Cc1c(O)ccc2c1OC[C@H]1c3cc4c(cc3O[C@@H]21)OCO4 [R,R-Velucarpin A]
IC50 (HeLa cells): 10.9 ± 0.42 µM

5-Hydroxy-7,4′-dimesyl-2′,5′-dimethoxyisoflavone [Compound 2]
Cytotoxicity IC50, Vero cell (vero cells): Inactive | Cytotoxicity IC50, MCF-7 (MCF-7): Inactive | Cytotoxicity IC50, HCT-116 (HCT-116): Inactive | Cytotoxicity IC50, HT-29 (HT-29): Inactive

COc1ccc(C2COc3cc(O)ccc3C2)c(O)c1 (single isomer, unassigned; (-)) [(−)-vestitol]
Antifungal activity against Pythium insidiosum (Pythium insidiosum): strongest antifungal activity

COc1cc(OC)c2c(c1)OCC(c1cc(OC)c(OC)cc1OC)C2=O (stereo not drawn) [Compound 10, 5,7,2′,4′,5′-Pentamethoxyisoflavanone]
IC50 at 72 h [1]: 116 ± 20.2 µM | Cytotoxicity against normal cells (vero cell line), in words (vero cells; vero cell line): weak cytotoxicity; also recorded: weak activity | IC50 (MCF-7): 73.8 ± 0.77 µM | IC50 (HCT-116): 30.3 ± 1.15 µM | Cytotoxicity IC50, HT-29 (HT-29): Inactive

COc1cc(OC)c2c(c1)OCC(c1cc(OC)c(OC)cc1OC)C2 (stereo not drawn) [Compound 11, 5,7,2′,4′,5′-Pentamethoxyisoflavan]
IC50 at 72 h [1]: 31.1 ± 4.99 µM | IC50 [2]: 19 to 37 µM | IC50 (MCF-7): 21.1 ± 2.61 µM | IC50 (HCT-116): 28.9 ± 3.19 µM | IC50 (HT-29): 29.38 ± 0.08 µM
